Measured values gathered from unrelated publications.
Compare with care: the assays were run in different laboratories.
ABL1 phosphorylated: Tyrosine-protein kinase ABL1, phosphorylated (ABL1, Homo sapiens, UniProt P00519)
ABL1 F317L non-phosphorylated: Tyrosine-protein kinase ABL1, non-phosphorylated (ABL1, Homo sapiens, UniProt P00519, F317L)
ABL1 Q252H non-phosphorylated: Tyrosine-protein kinase ABL1, non-phosphorylated (ABL1, Homo sapiens, UniProt P00519, Q252H)
ABL1 non-phosphorylated: Tyrosine-protein kinase ABL1, non-phosphorylated (ABL1, Homo sapiens, UniProt P00519)
ABL1 E255K phosphorylated: Tyrosine-protein kinase ABL1, phosphorylated (ABL1, Homo sapiens, UniProt P00519, E255K)
ABL1 T315I non-phosphorylated: Tyrosine-protein kinase ABL1, non-phosphorylated (ABL1, Homo sapiens, UniProt P00519, T315I)
ABL1 Y253F: Tyrosine-protein kinase ABL1 (ABL1, Homo sapiens, UniProt P00519, Y253F)
ABL1 F317L phosphorylated: Tyrosine-protein kinase ABL1, phosphorylated (ABL1, Homo sapiens, UniProt P00519, F317L)
ABL1 H396P phosphorylated: Tyrosine-protein kinase ABL1, phosphorylated (ABL1, Homo sapiens, UniProt P00519, H396P)
ABL1 H396P: Tyrosine-protein kinase ABL1 (ABL1, Homo sapiens, UniProt P00519, H396P)

Nc1ncc2c(n1)-c1c([nH]c3ccc(C#CC4CC4)cc13)CCCC2  remaining binding (ABL1 phosphorylated; binding, competition with immobilised ligand; 1 µM): 100%
O=C(NCC1CCOCC1)c1n[nH]cc1NC(=O)c1c(F)cccc1F  remaining binding (ABL1 F317L non-phosphorylated; binding, competition with immobilised ligand; 1 µM): 88%
O=C(NS(=O)(=O)c1ccc(NCC2CCOCC2)c([N+](=O)[O-])c1)c1ccc(N2CCN(Cc3ccc(C(F)(F)F)cc3-c3ccc(Cl)cc3)CC2)cc1Oc1cnc2[nH]ccc2c1  remaining binding (Tyrosine-protein kinase ABL1, phosphorylated (ABL1, Homo sapiens, UniProt P00519, M351T); cell-free assay, competition with immobilised ligand; 1 µM): 100%
COc1cnc(Nc2cccc(S(N)(=O)=O)c2)nc1N1CCN(c2ccccc2)CC1  remaining binding (ABL1 Q252H non-phosphorylated; binding, competition with immobilised ligand; 1 µM): 78%
O=C(Nc1c[nH]nc1C(=O)NC1CCNCC1)c1cc(F)cc(F)c1  remaining binding (ABL1 phosphorylated; binding, competition with immobilised ligand; 1 µM): 100%
C=CC(=O)N1CCC(C(=O)NCC(=O)N2CCN(c3nc(-c4cnc(N)nc4C(F)F)nc(N4CCOCC4)n3)CC2)CC1  remaining binding (ABL1 Q252H non-phosphorylated; binding, competition with immobilised ligand; 1 µM): 94%
Cc1cnn2ncc(-c3ccnc(N(C)C)n3)c2c1  remaining binding (ABL1 phosphorylated; binding; 1 µM): 81%
O=C(O)[C@@H]1[C@@H](Cn2nnc3ccccc3c2=O)CC[C@H]1C(=O)c1ccc(OCCC2CCOCC2)cc1  remaining binding (Tyrosine-protein kinase ABL1, non-phosphorylated (ABL1, Homo sapiens, UniProt P00519, F317I); binding, competition with immobilised ligand; 1 µM): 82%
O=C(c1ccc(Nc2ncc(Cl)c(-c3ccc(Cl)s3)n2)cc1)N1CCC(N2CCCC2)CC1  remaining binding (Tyrosine-protein kinase ABL1, non-phosphorylated (ABL1, Homo sapiens, UniProt P00519, H396P); binding, competition with immobilised ligand; 1 µM): 0.35%
CN(c1nccc(-c2cnn3ncccc23)n1)C1CC1  remaining binding (ABL1 non-phosphorylated; binding; 1 µM): 100%
O=c1nc(-c2ccccn2)sc2ccccc12  remaining binding (ABL1 non-phosphorylated; binding, competition with immobilised ligand; 1 µM): 93%
O=C(NCCCN1CCOCC1)c1ccc(Nc2ncc(Cl)c(-c3ccc(Cl)s3)n2)cc1  remaining binding (ABL1 F317L non-phosphorylated; binding, competition with immobilised ligand; 1 µM): 71%
CCN1CCN(Cc2ccc(C(=O)Nc3ccc(C)c(Oc4ccc5c(c4)CC(=O)N5)c3)cc2C(F)(F)F)CC1  remaining binding (ABL1 E255K phosphorylated; binding, competition with immobilised ligand; 1 µM): 74%
CSc1cccnc1N1CCN(Cc2nc3ccccc3[nH]2)CC1  remaining binding (ABL1 F317L non-phosphorylated; cell-free assay, competition with immobilised ligand; 1 µM): 100%
O=C(c1ccc(Nc2ncc(Cl)c(-c3cc4ccccc4s3)n2)cc1)N1CCC(N2CCCC2)CC1  remaining binding (ABL1 T315I non-phosphorylated; binding, competition with immobilised ligand; 1 µM): 0.9%
COc1ncc2cc3ccccc3nc2c1C#N  remaining binding (ABL1 non-phosphorylated; cell-free assay, competition with immobilised ligand; 5 µM): 100%
c1cnn2ncc(-c3ccnc(N4CCC45COC5)n3)c2c1  remaining binding (ABL1 Y253F; binding; 1 µM): 59%
c1cncc(-c2cccc(Nc3nccc(NC4CCCCC4)n3)c2)c1  remaining binding (ABL1 F317L phosphorylated; binding, competition with immobilised ligand; 10 µM): 61%
CCCOc1ccc([C@@H]2[C@@H](C(=O)O)[C@H](c3ccc4c(c3)OCO4)CN2CC(=O)Nc2c(CC)cccc2CC)cc1  remaining binding (ABL1 T315I non-phosphorylated; cell-free assay, competition with immobilised ligand; 1 µM): 83%
COC(=O)Nc1nc2ccc(C(=O)c3ccccc3)cc2[nH]1  remaining binding (ABL1 E255K phosphorylated; cell-free assay, competition with immobilised ligand; 10 µM): 2.2%
CCC(=O)N[C@@H]1CC[C@H](C(=O)N(C)c2ccc(-c3nc4ccccc4o3)cc2)C1  remaining binding (ABL1 Q252H non-phosphorylated; cell-free assay, competition with immobilised ligand; 1 µM): 77%
C[C@H]1CCN(c2nccc(-c3cnn4ncccc34)n2)C1  remaining binding (ABL1 phosphorylated; binding; 1 µM): 59%
CNC(=O)[C@@H]1CC[C@@H](n2c(-c3ccc4cnccc4c3)nc3ccc(C(=O)NCc4cccc(C(N)=O)c4)cc32)C1  remaining binding (ABL1 H396P phosphorylated; binding, competition with immobilised ligand; 1 µM): 100%
Cc1cnc(Nc2ccc(C(=O)N3CCC(N4CCCC4)CC3)cc2)nc1-c1cc2ccccc2s1  remaining binding (Tyrosine-protein kinase ABL1, phosphorylated (ABL1, Homo sapiens, UniProt P00519, Y253F); binding, competition with immobilised ligand; 1 µM): 0.6%
CN(C)c1nccc(-c2cnn3ncccc23)n1  remaining binding (ABL1 H396P; binding; 1 µM): 89%
Nc1c(C(=O)NCc2ccc(C(=O)NCCCC3CCCCC3)cc2)cnn1-c1ccccc1  remaining binding (ABL1 Q252H non-phosphorylated; cell-free assay, competition with immobilised ligand; 0.1 µM): 87%
C[C@@H](c1ccc(-n2cnc3c(N)ncnc32)cc1)N1CCc2nn(C)c(Cc3ccccc3)c2C1=O  remaining binding (ABL1 phosphorylated; binding, competition with immobilised ligand; 0.1 µM): 90%
O=C(NCCCN1CCOCC1)c1ccc(Nc2nccc(-c3cc4ccccc4s3)n2)cc1  remaining binding (ABL1 T315I non-phosphorylated; binding, competition with immobilised ligand; 1 µM): 19%
F[C@@H]1CCN(c2nccc(-c3cnn4ncccc34)n2)C1  remaining binding (Tyrosine-protein kinase ABL1 (ABL1, Homo sapiens, UniProt P00519, M351T); binding; 1 µM): 100%
CCCCN(CCCC)C(=O)CN1C[C@@H](c2cc(OC)c3c(c2)OCO3)[C@H](C(=O)O)[C@H]1CC(C)(C)CCC  remaining binding (ABL1 F317L phosphorylated; cell-free assay, competition with immobilised ligand; 1 µM): 93.5%
CC1CCCN1c1nccc(-c2cnn3ncccc23)n1 (stereo not shown)  remaining binding (ABL1 H396P; binding; 1 µM): 80%
COc1cnc(Nc2cccc(S(N)(=O)=O)c2)nc1N1CCN(c2ccccc2)C(=O)C1  remaining binding (ABL1 Q252H non-phosphorylated; binding, competition with immobilised ligand; 1 µM): 95%
N[C@H]1CCN(c2nccc(-c3cnn4ncccc34)n2)C1  remaining binding (ABL1 Y253F; binding; 1 µM): 53%
O=C(c1ccc(Nc2nccc(-c3cc4ccccc4s3)n2)cc1)N1CCC(N2CCCC2)CC1  remaining binding (ABL1 H396P phosphorylated; binding, competition with immobilised ligand; 1 µM): 13%
